Measured values gathered from unrelated publications.
Lines come from different studies, so protocols differ.
Target: Calcium/calmodulin-dependent protein kinase kinase 1 (CAMKK1, Homo sapiens, UniProt Q8N5S9)

SMILES	assay	setting	endpoint	value
CC(C)(C)c1nc2c(s1)c1nc(N)ncc1c1ccc(NS(=O)(=O)c3c(F)cccc3F)c(F)c12	enzyme activity, inhibitor, radiometric	1 µM	remaining activity	88%
COc1cc(Cl)c(C(=O)N[C@@H](CN[C@H]2CC[C@@H](N)CC2)Cc2ccc(C#N)cc2)cc1-c1ccc(CN[C@H](C)c2ccc(C)cc2)o1	enzyme activity, inhibitor	1 µM	remaining activity	100%
CN(c1ccnc(CNc2nc(Nc3ccc4c(c3)CC(=O)N4)ncc2C(F)(F)F)n1)S(C)(=O)=O	cell-free assay, competition with immobilised ligand	1 µM	remaining binding	90%
COc1cc(Nc2c(C#N)cnc3cc(OCCCN4CCN(C)CC4)c(OC)cc23)c(Cl)cc1Cl	cell-free assay	0.5 µM	remaining signal	84.8%
Cc1nc(N2CC[C@@H](O)C2)ncc1-c1cc(C(F)(F)F)cc2[nH]ncc12	binding, competition with immobilised ligand	1 µM	remaining binding	100%
c1ccc(CNc2nc(N3CCOc4ccccc43)nc3c2CCCC3)cc1	target engagement in cells, inhibitor, chemoproteomics	20 mM	inhibition	-7.1%
N#CCCc1ccc2c(c1)-c1[nH]c3ccc([N+](=O)[O-])cc3c1CC(=O)N2	cell-free assay	0.5 µM	remaining signal	86.7%
O=C(Nc1cnn(-c2csc(C(=O)NC3COC3)c2)c1)Nc1ccccc1Cl	enzyme activity, inhibitor	5 µM	remaining activity	130%
CC1=C(C#N)C(c2ccc3c(c2)c(NC(=O)c2ccccc2C)nn3C)C(C#N)=C(C)N1	cell-free assay, competition with immobilised ligand	1 µM	remaining binding	100%
Cn1c2c(c3ccc(Cl)c(Cl)c31)C(C#N)C(C)(C)NC2=O (stereo not drawn)	thermal stability, DSF	10 µM	ΔTm	2.6 °C
NS(=O)(=O)c1cc(NC(=O)Cc2ccccc2)ccc1Oc1cccc(Cl)c1	cell-free assay, competition with immobilised ligand	1 µM	remaining binding	100%
O=C1NC(=O)c2cc(Nc3ccc(F)cc3)c(Nc3ccc(F)cc3)cc21	cell-free assay	0.5 µM	remaining signal	90.2%
Cn1c2c(Cl)c(Cl)ccc2c2cc(N)[nH]c(=O)c21	thermal stability, DSF	10 µM	ΔTm	0.7 °C
Cc1nccc(COC(=O)N2C[C@@H]3[C@@H](CNC(=O)c4ccc5[nH]nnc5c4)[C@@H]3C2)n1	cell-free assay, competition with immobilised ligand	1 µM	remaining binding	100%
Cc1ccc(C(=O)NCc2ccsc2)cc1C#Cc1cn(C(C)C)c2ncnc(N)c12	enzyme activity, inhibitor	1 µM	activity vs control	84%
Cn1c2c(Cl)c(Cl)ccc2c2cn[nH]c(=O)c21	thermal stability, DSF	10 µM	ΔTm	0.5 °C
COc1cccc2c(NCc3ccccc3)nc(-n3c(N)nc4ccccc43)nc12	target engagement in cells, inhibitor, chemoproteomics	20 mM	inhibition	-24.9%
CN1CC(Oc2cnc(C#N)cc2-c2ccn3nc(NC(=O)C4CC4)cc3c2)C1	enzyme activity, inhibitor	1 µM	inhibition	3%
